The subject of data set [1] is J774.A1. In words: Inhibition of LPS-induced MAPK activation in mouse J774.A1 cells assessed as reduction in p38 phosphorylation at 5 to 20 uM pretreated for 2 hrs followed by LPS stimulation and measured after 30 mins by Western blot analysis. Type of data set: cell-based. The conditions noted are these: dose 5-20 µM, time 2.5 hrs. In outline: (§1)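 J774A.1 macrophages pretreated with 20, 10 or 5 μM for 2 h, then LPS 0.5 μg/mL for 30 min. RIPA lysates quantified by Bradford. 40 μg run on 12.5 % SDS-PAGE and transferred to PVDF. Blocked 1.5 h in BSA, primary antibody overnight at 4 °C, secondary 2 h at room temperature, detected by ECL.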
In general terms: A western blot detects proteins with antibodies after separation by electrophoresis.

In data set [2] the test system is Mus musculus. In words: Protection against LPS-induced C57BL/6 mouse model of acute lung injury assessed as reduction in thickening of the alveolar septum at 20 mg/kg, po administered 3 times for every 12 hrs followed by LPS stimulation at 5 mg/kg and measured after 6 hrs by immunohistochemical staining based analysis. Type of data set: functional, organism-based. The conditions noted are these: time 30.0 hrs. In outline: (§2)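 LPS-induced ALI in C57BL/6 mice: 20 mg/kg orally three times at 12 h intervals, then intratracheal LPS 5 mg/kg, lungs taken at 6 h. F4/80 IHC: xylene deparaffinisation, citrate pH 6 retrieval for 25 min, primary antibody at 4 °C for 12 h, secondary 1:2000, DAB and hematoxylin. Viewed at ×20.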

In data set [3] the target is Interleukin-1 receptor-associated kinase 1 (Homo sapiens) (UniProt P51617). Briefly: Inhibition of IRAK1 (unknown origin) at 10 uM relative to control.
Interleukin-1 receptor-associated kinase 1 (Homo sapiens), sequence (P51617 whole entry, looked up): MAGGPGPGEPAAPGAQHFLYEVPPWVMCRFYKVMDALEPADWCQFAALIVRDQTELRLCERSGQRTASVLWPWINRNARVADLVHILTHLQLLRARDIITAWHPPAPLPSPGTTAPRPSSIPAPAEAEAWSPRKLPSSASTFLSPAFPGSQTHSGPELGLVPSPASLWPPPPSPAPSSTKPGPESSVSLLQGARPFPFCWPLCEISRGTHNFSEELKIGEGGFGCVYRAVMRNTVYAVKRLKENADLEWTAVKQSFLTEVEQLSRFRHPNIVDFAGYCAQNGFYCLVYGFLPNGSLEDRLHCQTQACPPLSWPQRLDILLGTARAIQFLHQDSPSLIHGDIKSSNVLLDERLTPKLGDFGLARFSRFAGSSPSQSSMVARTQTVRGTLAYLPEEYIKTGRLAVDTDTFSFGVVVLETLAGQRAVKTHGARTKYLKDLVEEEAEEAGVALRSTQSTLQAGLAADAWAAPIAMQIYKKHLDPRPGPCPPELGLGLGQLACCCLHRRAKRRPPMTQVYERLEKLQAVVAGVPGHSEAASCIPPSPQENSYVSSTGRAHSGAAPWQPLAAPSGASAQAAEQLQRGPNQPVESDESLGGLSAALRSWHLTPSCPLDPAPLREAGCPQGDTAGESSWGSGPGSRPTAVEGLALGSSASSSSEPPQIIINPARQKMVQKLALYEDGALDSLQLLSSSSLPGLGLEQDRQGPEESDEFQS
Data set [4] concerns Mus musculus. In words: Protection against LPS-induced C57BL/6 mouse model of acute lung injury assessed as reduction in immune markers at 20 mg/kg, po administered 3 times for every 12 hrs followed by LPS stimulation at 5 mg/kg and measured after 6 hrs by immunohistochemical staining based analysis. The class given is functional, organism-based. The conditions noted are these: time 30.0 hrs. A digest of the protocol: as §2

Data set [5] relates to J774.A1. Briefly: Inhibition of LPS-induced MAPK activation in mouse J774.A1 cells assessed as reduction in JNK phosphorylation at 5 to 20 uM pretreated for 2 hrs followed by LPS stimulation and measured after 30 mins by Western blot analysis. The class given is cell-based. As to conditions: dose 5-20 µM, time 2.5 hrs. In outline:
as §1

Data set [6] relates to J774.A1. In words: Inhibition of LPS-induced NF-kappaB activation in mouse J774.A1 cells assessed as reduction in IkappaBalpha degradation at 5 to 20 uM pretreated for 2 hrs followed by LPS stimulation and measured after 30 mins by Western blot analysis. Type of data set: cell-based. As to conditions: dose 5-20 µM, time 2.5 hrs. A digest of the protocol: as §1
Data set [7] is described as follows: Cmax in male Sprague-Dawley rat at 1 mg/kg, iv measured upto 24 hrs by triple quadrupole mass spectrometric analysis. The class given is ADME, organism-based. As to conditions: in vivo. In outline:
(§3)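 Male SD rats (8 weeks, 200 g ± 20 g), n = 3 per route. Oral: 10 mg/kg by gavage in 0.05 % DMSO/normal saline, tail-vein blood at 13 times from 10 min to 24 h. IV: 1 mg/kg tail vein in 5 % DMSO/30 % PEG400/65 % saline, 14 samples from 5 min to 24 h. Heparinised plasma precipitated with acetonitrile containing internal standard. Non-compartmental analysis on mean concentrations.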

Data set [8] has as its system Mus musculus. In words: Protection against LPS-induced C57BL/6 mouse model of acute lung injury assessed as reduction in destruction of the alveolar cell structure at 20 mg/kg, po administered 3 times for every 12 hrs followed by LPS stimulation at 5 mg/kg and measured after 6 hrs by H and E staining based analysis. The class given is functional, organism-based. As to conditions: time 30.0 hrs. A digest of the protocol: (§4)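 LPS-induced ALI in C57BL/6 mice: 20 mg/kg orally three times at 12 h intervals, then intratracheal LPS 5 mg/kg, killed at 6 h. Lungs paraffin-embedded, cut into 5 μm sections and H&E stained. Viewed at ×20.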

The nature of data set [9]: AUC (0 to t) in male Sprague-Dawley rat at 10 mg/kg, po measured upto 24 hrs by triple quadrupole mass spectrometric analysis. As to conditions: in vivo. Type of data set: ADME, organism-based. A digest of the protocol:
as §3

In data set [10] the test system is Mus musculus. In words: Antiinflammatory activity in DSS-induced male C57BL/6 mouse model of inflammatory bowel disease assessed as reduction in F4/80 positive cell population in intestine at 20 mg/kg, IG administered with compound and DSS for 7 days followed by DSS replacement with distilled water for 3 days by immunohistochemistry staining based analysis. The class given is functional, organism-based. As to conditions: time 10.0 day. A digest of the protocol:
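DSS colitis in C57BL/6 mice (2.5 % DSS for 7 days, then water for 3 days), 20 mg/kg po daily in DMSO/CMC-Na, n = 6. Colon fixed in 4 % formaldehyde. For IHC: deparaffinised in xylene, antigen retrieval by boiling in citrate buffer pH 6 for 25 min, primary antibody at 4 °C for 12 h, secondary 1:2000, then DAB with hematoxylin counterstain.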

The subject of data set [11] is Mus musculus. In words: Antiinflammatory activity in DSS-induced male C57BL/6 mouse model of inflammatory bowel disease assessed as increase in colon length at 20 mg/kg, IG administered with compound and DSS for 7 days followed by DSS replacement with distilled water for 3 days. Type of data set: functional, organism-based. The conditions noted are these: time 10.0 day.

The subject of data set [12] is J774.A1. In words: Cytotoxicity against mouse J774.A1 cells assessed as reduction in cell viability at 10 uM measured after 24 hrs by MTT assay. The class given is toxicity, cell-based. The conditions noted are these: j774.a1, 24 h. In outline:
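J774A.1 cells seeded and incubated 24 h, then exposed to 10 μM compound for 24 h. MTT (5.0 mg/mL) added as 10 % for 4 h, formazan dissolved in DMSO with 30 min shaking, absorbance read at 490 nm. Expressed as % of control.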
In general terms: Formazan colour is commonly taken as a measure of viable cells.

Data set [13] has as its system Mus musculus. Briefly: Protection against LPS-induced C57BL/6 mouse model of acute lung injury assessed as reduction in number of neutrophils in BALF at 20 mg/kg, po administered 3 times for every 12 hrs followed by LPS stimulation at 5 mg/kg and measured after 6 hrs. Type of data set: functional, organism-based. As to conditions: time 30.0 hrs. A digest of the protocol: (§5)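 C57BL/6 mice, 6 per group. Gavaged at 20 mg/kg three times at 12 h intervals; controls received saline, and dexamethasone 20 mg/kg served as reference. After the last dose, LPS 5 mg/kg given intratracheally. At 6 h, blood collected for serum IL-6 by ELISA. Left lung lavaged with 3 × 200 μL saline, and BALF assayed for IL-6, total protein and neutrophil count. Mean ± SEM, n = 6.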

The nature of data set [14]: AUC (0 to infinity) in male Sprague-Dawley rat at 10 mg/kg, po measured upto 24 hrs by triple quadrupole mass spectrometric analysis. The conditions noted are these: in vivo. Type of data set: ADME, organism-based. A digest of the protocol: as §3
Data set [15] deals with Mus musculus. In words: Protection against LPS-induced C57BL/6 mouse model of acute lung injury assessed as reduction in IL-6 level in serum at 20 mg/kg, po administered 3 times for every 12 hrs followed by LPS stimulation at 5 mg/kg and measured after 6 hrs by ELISA. Type of data set: functional, organism-based. The conditions noted are these: time 30.0 hrs. A digest of the protocol:
as §5

The test system of data set [16] is Mus musculus. In words: Antiinflammatory activity in DSS-induced male C57BL/6 mouse model of inflammatory bowel disease assessed as reduction in red and white pulp merging in spleen at 20 mg/kg, IG administered with compound and DSS for 7 days followed by DSS replacement with distilled water for 3 days by H and E staining based analysis. Type of data set: functional, organism-based. As to conditions: time 10.0 day.

Data set [17] concerns Mus musculus. In words: Protection against LPS-induced C57BL/6 mouse model of acute lung injury assessed as reduction in interstitial edema in lungs at 20 mg/kg, po administered 3 times for every 12 hrs followed by LPS stimulation at 5 mg/kg and measured after 6 hrs by H and E staining based analysis. Type of data set: functional, organism-based. The conditions noted are these: time 30.0 hrs. A digest of the protocol: as §4

Data set [18] has as its system Mus musculus. Briefly: Protection against LPS-induced C57BL/6 mouse model of acute lung injury assessed as reduction in interstitial edema in lungs at 20 mg/kg, po administered 3 times for every 12 hrs followed by LPS stimulation at 5 mg/kg and measured after 6 hrs by immunohistochemical staining based analysis. As to conditions: time 30.0 hrs. Type of data set: functional, organism-based. A digest of the protocol: as §2

Broadly, the inhibition is the drop in the measured response relative to a control, in per cent. A word on the Cmax: it is the peak of the concentration-time curve. As usually defined, the AUC(0-t) is exposure summed from dosing to a finite time, without extrapolation to infinity. The low end stands for low exposure, the high end for high exposure. Broadly, the AUC(0-inf) is the area under the concentration-time curve extrapolated to infinity. Read a high AUC(0-inf) as high exposure.

Structures are written as SMILES. The source made the active and inactive calls. The calls are words filed in the database; no cut-off is given here.

`CC(=O)N1CCN(CCOc2cc(=O)oc3ccccc23)CC1`: the inhibition entry in the data set with J774.A1 [1] is “Active”. Also, the result in the data set on Mus musculus [2], with Mus musculus [4], in the data set on Mus musculus [8], in the data set on Mus musculus [10], in the data set with Mus musculus [11] and in the data set with Mus musculus [13] was Active. In addition, the result in the data set on Mus musculus [15], in the data set on Mus musculus [16], in the data set with Mus musculus [17] and in the data set on Mus musculus [18] was Active. In addition, the inhibition in data set [3] worked out at 48.1%. Further, the inhibition result with J774.A1 [5] and in the data set on J774.A1 [6] was “inactive” each time. Further, the Cmax in data set [7] is 2030 ng/mL. In data set [9], this molecule registered an AUC(0-t) at 24 h of 2670 ng·h/mL. Besides, in the data set on J774.A1 [12], the Activity entry is reported as “Non-Toxic”. Also, the AUC(0-inf) in data set [14] was found to be 3260 ng·h/mL.

The values above are taken from ChEMBL document CHEMBL5500386, “Design, synthesis and bioactivity evaluation of 4-hydroxycoumarin derivatives as potential anti-inflammatory agents against acute lung injury and colitis” (Eur J Med Chem, 2024).
